The nature of series [1]: Plasma concentration in rat at 0.5 mg/kg, iv after 0.5 hrs. Details: dose 0.5 mg/kg, route intravenous. In kind it is ADME, organism-based. An outline of the steps: (§1)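 Following 0.5 mg/Kg i.v. dosing in rats, total compound concentrations measured in plasma, blood and brain at 0.5 h and 2 h.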
Series [2] is described as follows: Mean residence time in rat at 2 mg/kg, po. In kind it is ADME, organism-based. Details: dose 2 mg/kg, route oral. The following applies: in vivo.
The next series deals with P-gp. The series is described as follows: Permeability efflux ratio in P-gp expressing pig LLC-PK1 cells. It counts as ADME, cell-based, Sus scrofa. Put shortly:
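Measured across LLC-PK1 cell monolayers, following a method from an earlier report.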

Series [3] can be described thus: Volume of distribution at steady state in rat at 0.5 mg/kg, iv. It counts as ADME, organism-based. Set-up: dose 0.5 mg/kg, route intravenous. The following applies: in vivo, read-out: Vdss. An outline of the steps:
(§2)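 Rats dosed 0.5 mg/Kg intravenously; clearance and steady-state volume of distribution derived from plasma exposure; values are means of at least two animals.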

The target in series [4] is T1, Fatty-acid amide hydrolase 1 (Rattus norvegicus, UniProt P97612).
T1 sequence (P97612 whole entry): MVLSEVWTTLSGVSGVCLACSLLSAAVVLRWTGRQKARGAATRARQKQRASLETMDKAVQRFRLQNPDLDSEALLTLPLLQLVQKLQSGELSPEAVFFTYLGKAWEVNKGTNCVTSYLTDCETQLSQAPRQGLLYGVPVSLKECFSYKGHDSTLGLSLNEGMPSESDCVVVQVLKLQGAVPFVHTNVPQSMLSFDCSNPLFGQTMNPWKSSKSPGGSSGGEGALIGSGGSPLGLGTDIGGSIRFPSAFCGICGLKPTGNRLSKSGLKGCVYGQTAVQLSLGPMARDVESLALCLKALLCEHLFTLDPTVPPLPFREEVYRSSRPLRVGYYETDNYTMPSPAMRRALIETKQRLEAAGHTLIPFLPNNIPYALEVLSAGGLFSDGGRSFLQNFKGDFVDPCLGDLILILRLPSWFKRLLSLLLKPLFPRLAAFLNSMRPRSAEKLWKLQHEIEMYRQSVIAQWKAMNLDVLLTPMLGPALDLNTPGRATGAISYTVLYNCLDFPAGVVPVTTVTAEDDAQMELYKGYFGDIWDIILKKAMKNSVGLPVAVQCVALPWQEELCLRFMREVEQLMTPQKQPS
The series is described as follows: Inhibition of FAAH in rat RBL cell assessed as conversion of [3H]AEA to [3H]ethanolamine by scintillation counting. It counts as cell-based.

Series [5] is described as follows: Cmax in rat at 2 mg/kg, po. In kind it is ADME, organism-based. Set-up: dose 2 mg/kg, route oral. The following applies: in vivo.
Series [6] in a line: Ratio of drug level in brain to plasma in rat at 0.5 mg/kg, iv. It counts as ADME, organism-based. Set-up: dose 0.5 mg/kg, route intravenous. An outline of the steps: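 Brain/plasma ratio calculated from total plasma and brain exposure after 0.5 mg/Kg i.v. in rat, corrected for fraction unbound in plasma and brain tissue, the latter determined by ultracentrifugation in rat tissues.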

Series [7] is described as follows: Bioavailability in rat. It counts as ADME, organism-based. The following applies: in vivo.
Series [8] is described as follows: Permeability across pig LLC-PK1 cells. In kind it is ADME, cell-based, Sus scrofa. The following applies: read-out: permeability.
The nature of series [9]: Clearance in rat at 0.5 mg/kg, iv. It counts as ADME, organism-based. Set-up: dose 0.5 mg/kg, route intravenous. The following applies: in vivo. An outline of the steps:
as §2

Series [10] in a line: Drug uptake in rat blood at 0.5 mg/kg, iv after 2 hrs. In kind it is ADME, organism-based. Set-up: dose 0.5 mg/kg, route intravenous. The following applies: read-out: Drug uptake. Put shortly:
as §1

The nature of series [11]: Drug uptake in rat blood at 0.5 mg/kg, iv after 0.5 hrs. It counts as ADME, organism-based. The following applies: read-out: Drug uptake. Set-up: dose 0.5 mg/kg, route intravenous. Put shortly:
as §1

Series [12] in a line: Plasma concentration in rat at 0.5 mg/kg, iv after 2 hrs. It counts as ADME, organism-based. Details: dose 0.5 mg/kg, route intravenous. An outline of the steps: as §1
The nature of series [13]: Drug uptake in rat brain at 0.5 mg/kg, iv after 2 hrs. The following applies: read-out: Drug uptake. Set-up: dose 0.5 mg/kg, route intravenous. It counts as ADME, organism-based. Put shortly:
as §1

The target of series [14] is T1, Fatty-acid amide hydrolase 1. The series is described as follows: Inhibition of rat FAAH assessed as hydrolysis of anandamido-amino-methyl-cumarin.
Series [15] addresses T2, Fatty-acid amide hydrolase 1 (Homo sapiens, UniProt O00519).
T2 sequence (O00519 whole entry): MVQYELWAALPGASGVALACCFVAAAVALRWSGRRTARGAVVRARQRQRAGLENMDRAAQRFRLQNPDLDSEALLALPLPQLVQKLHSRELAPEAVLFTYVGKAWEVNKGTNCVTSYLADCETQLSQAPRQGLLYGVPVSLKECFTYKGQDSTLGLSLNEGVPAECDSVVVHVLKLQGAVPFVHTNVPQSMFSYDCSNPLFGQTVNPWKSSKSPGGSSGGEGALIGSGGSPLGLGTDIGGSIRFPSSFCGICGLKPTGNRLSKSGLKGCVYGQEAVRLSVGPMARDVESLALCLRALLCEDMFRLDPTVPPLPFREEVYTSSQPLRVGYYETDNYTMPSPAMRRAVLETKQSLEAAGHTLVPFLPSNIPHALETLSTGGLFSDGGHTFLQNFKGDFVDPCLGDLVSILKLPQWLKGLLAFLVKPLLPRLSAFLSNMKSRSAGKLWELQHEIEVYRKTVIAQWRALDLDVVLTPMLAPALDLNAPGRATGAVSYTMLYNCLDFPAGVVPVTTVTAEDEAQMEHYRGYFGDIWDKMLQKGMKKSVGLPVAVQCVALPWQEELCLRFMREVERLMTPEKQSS
The series is described as follows: Inhibition of FAAH in human T84 cell assessed as conversion of [3H]AEA to [3H]ethanolamine by scintillation counting.

In series [16] the target is T2, Fatty-acid amide hydrolase 1. The series can be described thus: Inhibition of human FAAH assessed as hydrolysis of anandamido-amino-methyl-cumarin.
A short description of series [17]: Drug uptake in rat brain at 0.5 mg/kg, iv after 0.5 hrs. The following applies: read-out: Drug uptake. Set-up: dose 0.5 mg/kg, route intravenous. It counts as ADME, organism-based. Put shortly: as §1

SMILES strings stand for the structures.

We go through one molecule from ChEMBL document CHEMBL1759906, “Identification of potent, noncovalent fatty acid amide hydrolase (FAAH) inhibitors” (Bioorg Med Chem Lett, 2011).

One may read the MRT as a mean duration of stay, worked out from the concentration-time curve. As usually defined, the efflux ratio is the permeability from basolateral to apical divided by that in the opposite direction, in the common usage. Broadly, the EC50 is the concentration at which the effect is half-maximal. Broadly, the Cmax is the maximum level reached in the sampled fluid or tissue. What is called Kp is the ratio of the level in a tissue or fluid to that in plasma or blood. What is called bioavailability is the share of a dose that reaches the circulation, judged against a reference dose that is usually intravenous. Lower therefore signals poor availability. The term clearance denotes the volume of plasma or blood freed of the substance per unit of time. The low end stands for inefficient removal, the high end for efficient removal. What is called IC50 is the concentration at which inhibition is half-maximal.

With `CCn1c(=O)n([C@H]2CCCN(c3cc(-c4ccc(F)cc4)nc(N)n3)C2)c2ncccc21`, the concentration at 0.5 h stood at 2200 nM in series [1], 770 nM in series [11] and 380 nM in series [17]. For the same molecule, the MRT in [2] turned out to be 5.2 h. The efflux ratio in the series on P-gp came to 1.1. For the same molecule, the Vd in series [3] came out at 0.69 L/kg. The 50% effective concentration (EC50) in series [4] turned out to be 100 nM; in [15], 20 nM. The molecule further registered a Cmax in series [5] of 3400 nM. Besides, the concentration ratio (Kp) in series [6] was determined as 0.41. Moreover, the bioavailability in series [7] was determined as 99%. Also, the Papp in series [8] turned out to be 3.5 ×10⁻⁶ cm/s. Moreover, the clearance in series [9] is 4 mL/min/kg. The concentration at 2 h in series [10] was found to be 210 nM; in series [12], 700 nM; in series [13] it was 130 nM. In addition, the results for the IC50 in series [14] and in [16] were 43 nM and 14 nM, respectively.
